Test results as given in ChEMBL document CHEMBL1133010, “Structure-function studies of polymyxin B nonapeptide: implications to sensitization of gram-negative bacteria” (J Med Chem, 2000).
Converted amounts (≈) assume the structure as drawn.

Assays:
Format in all cases: functional
Escherichia coli [1] = assay: Relative sensitizing activity against Escherichia coli was determined as a percent of pPMBN (50 ug/mL) as a control
Method in brief: (§1)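 Clinical isolates at 1 × 10^5 CFU per well, in ISB with a 2-fold serial dilution (1000-0.5 µg/mL) of novobiocin. Peptide added at 50 µg/mL final. Incubated 20 h at 37 °C and read by visible growth. Sensitizing activity is the fold drop in novobiocin MIC with versus without peptide, expressed as percent of that given by 50 µg/mL pPMBN.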

Escherichia coli [2] = assay: Antimicrobial activity against Escherichia coli (Escherichia coli)
Method in brief: (§2)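 Clinical isolates grown on nutrient agar and kept at 4 °C. Overnight culture in isotonic sensitest broth (ISB) adjusted to 1 × 10^5 CFU/mL and inoculated into wells holding a 2-fold serial dilution (1000-0.5 µg/mL) of test agent in ISB. Incubated 20 h at 37 °C. MIC is the lowest concentration with no visible growth. 4-8 separate tests, varying by no more than one dilution.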

Klebsiella pneumoniae [3] = assay: Antimicrobial activity against Klebsiella pneumoniae (Klebsiella pneumoniae); method in brief: as §2
Klebsiella pneumoniae [4] = assay: Relative sensitizing activity against Klebsiella pneumoniae was determined as a percent of pPMBN (50 ug/mL) as a control; method in brief: as §1
Escherichia coli [5] = assay: Minimal inhibitory concentration of compound required against Escherichia coli was evaluated; Inactive; method in brief: as §2
Klebsiella pneumoniae [6] = assay: Minimal inhibitory concentration of compound required against Klebsiella pneumoniae was evaluated; Inactive; method in brief: as §2
Pseudomonas aeruginosa = assay: Minimal inhibitory concentration of compound required against Pseudomonas aeruginosa was evaluated
Method in brief: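 P. aeruginosa clinical isolate kept on nutrient agar at 4 °C. Overnight culture in isotonic sensitest broth adjusted to 1 × 10^5 CFU/mL and added to serial 2-fold dilutions (1000-0.5 µg/mL) of test agent in the same broth. MIC is the lowest concentration with no visible growth after 20 h at 37 °C. 4-8 separate tests, varying by no more than one dilution.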

Escherichia coli [7] = assay: Inhibitory concentration required to displace dansyl-PMBN (0.55 uM) from maximal specific binding to Escherichia coli LPS
Method in brief: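 Fluorescence displacement assay. E. coli LPS (3 µg/mL, ~2 × 10^-7 M) in 5 mM HEPES pH 7.2 was pre-equilibrated with dansyl-PMBN (0.55 µM). Peptide was added stepwise at 5-min intervals from 1 × 10^-5 to 1 × 10^-3 M stocks. Fluorescence read at excitation 340 nm and emission 485 nm after each addition. Percent inhibition was plotted against concentration to give maximal and 50% displacement. 2-3 repeats.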

CO[C@@H]1[C@@H](OC(N)=O)[C@@H](O)[C@H](Oc2ccc3c(O)c(NC(=O)c4ccc(O)c(CC=C(C)C)c4)c(=O)oc3c2C)OC1(C)C [NOVOBIOCIN]
MIC (Escherichia coli [1]): 125 µg/mL | MIC (Escherichia coli [2]): 125 µg/mL (≈ 204 µM) | MIC (Klebsiella pneumoniae [3]): 250 µg/mL (≈ 408 µM) | MIC (Klebsiella pneumoniae [4]): 62 µg/mL

CC(C)C[C@@H]1NC(=O)[C@@H](Cc2ccccc2)NC(=O)[C@H](CCN)NC(=O)[C@@H](NC(=O)[C@H](CCN)NC(=O)[C@@H](N)[C@@H](C)O)CCNC(=O)[C@H]([C@@H](C)O)NC(=O)[C@H](CCN)NC(=O)[C@H](CCN)NC1=O (stereo in doubt; form 1) [listing 1 of 2 here]
Activity (Escherichia coli [1]): 100% | MIC (Escherichia coli [5]): ≥ 1000 µg/mL | Activity (Klebsiella pneumoniae [4]): 100% | MIC (Klebsiella pneumoniae [6]): ≥ 1000 µg/mL | MIC (Pseudomonas aeruginosa): 8 µg/mL (≈ 8.31 µM)

CC(C)C[C@@H]1NC(=O)[C@@H](Cc2ccccc2)NC(=O)[C@H](CCN)NC(=O)[C@@H](NC(=O)[C@H](CCN)NC(=O)[C@@H](N)[C@@H](C)O)CCCCNC(=O)[C@H]([C@@H](C)O)NC(=O)[C@H](CCN)NC(=O)[C@H](CCN)NC1=O
IC50 (Escherichia coli [7]; Escherichia coli): 8 µM

CC(C)C[C@@H]1NC(=O)[C@@H](Cc2ccccc2)NC(=O)[C@H](CCN)NC(=O)[C@@H](NC(=O)[C@H](CCN)NC(=O)[C@@H](N)[C@@H](C)O)CCNC(=O)[C@H]([C@@H](C)O)NC(=O)[C@H](CCN)NC(=O)[C@H](CCN)NC1=O (stereo in doubt; form 2)
IC50 (Escherichia coli [7]): 3 µM

CC(C)C[C@@H]1NC(=O)[C@@H](Cc2ccccc2)NC(=O)[C@H](CCN=C(N)N)NC(=O)[C@@H](NC(=O)[C@H](CCN=C(N)N)NC(=O)[C@@H](N)[C@@H](C)O)CCNC(=O)[C@H]([C@@H](C)O)NC(=O)[C@H](CCN=C(N)N)NC(=O)[C@H](CCN=C(N)N)NC1=O
IC50 (Escherichia coli [7]; Escherichia coli): 3.8 µM

CC(C)C[C@@H]1NC(=O)[C@@H](Cc2ccccc2)NC(=O)[C@H](CN)NC(=O)[C@@H](NC(=O)[C@H](CN)NC(=O)[C@@H](N)[C@@H](C)O)CNC(=O)[C@H]([C@@H](C)O)NC(=O)[C@H](CN)NC(=O)[C@H](CN)NC1=O
IC50 (Escherichia coli [7]; Escherichia coli): 30 µM

CC(C)C[C@@H]1NC(=O)[C@@H](Cc2ccccc2)NC(=O)[C@H](CCCCN)NC(=O)[C@@H](NC(=O)[C@H](CCCCN)NC(=O)[C@@H](N)[C@@H](C)O)CCCCNC(=O)[C@H]([C@@H](C)O)NC(=O)[C@H](CCCCN)NC(=O)[C@H](CCCCN)NC1=O
IC50 (Escherichia coli [7]; Escherichia coli): 35 µM

CC(C)C[C@@H]1NC(=O)[C@H](Cc2ccccc2)NC(=O)[C@H](CCN)NC(=O)[C@@H](NC(=O)[C@H](CCN)NC(=O)[C@@H](N)[C@@H](C)O)CCNC(=O)[C@H]([C@@H](C)O)NC(=O)[C@H](CCN)NC(=O)[C@H](CCN)NC1=O
IC50 (Escherichia coli [7]; Escherichia coli): 8 µM

CC(C)C[C@@H]1NC(=O)[C@@H](Cc2ccccc2)NC(=O)[C@H](CCN)NC(=O)[C@@H](NC(=O)[C@H](CCN)NC(=O)[C@@H](N)[C@@H](C)O)CCNC(=O)[C@H]([C@@H](C)O)NC(=O)[C@H](CCN)NC(=O)[C@H](CCN)NC1=O (stereo in doubt; form 1) [listing 2 of 2 here]
IC50 (Escherichia coli [7]; Escherichia coli): 2.5 µM
